In ChEMBL document CHEMBL1151705, “Novel azalides derived from 16-membered macrolides. Part II: Isolation of the linear 9-formylcarboxylic acid and its sequential macrocyclization with an amino alcohol or an azidoamine” (2008):
In brackets after ≈: the same amount, converted by molar mass.

What was measured:
Format in all cases: functional
[1] = test system: Streptococcus pyogenes; assay: Antimicrobial activity against drug-susceptible Streptococcus pyogenes 1 after 20 hrs by agar dilution method; settings: Streptococcus pyogenes, 20 h; read-out: MIC
Procedure, shortened: (§1)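 Streptococci, H. influenzae and M. catarrhalis were precultured on blood agar plates. Suspensions of about 10⁶ CFU/ml were inoculated onto sensitivity disk agar supplemented with 5% horse blood and incubated at 37 °C for 20 h. MIC was read as the lowest drug concentration with no visible growth.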

[2] = test system: Moraxella catarrhalis; assay: Antimicrobial activity against drug-susceptible Moraxella catarrhalis 2 after 20 hrs by agar dilution method; settings: Moraxella catarrhalis, 20 h; read-out: MIC; procedure, shortened: as §1
[3] = test system: Streptococcus pneumoniae; assay: Antimicrobial activity against Streptococcus pneumoniae 6 constitutively expressing ermB after 20 hrs by agar dilution method; settings: Streptococcus pneumoniae, 20 h; read-out: MIC; procedure, shortened: as §1
[4] = test system: Haemophilus influenzae; assay: Antimicrobial activity against drug-susceptible Haemophilus influenzae 1 after 20 hrs by agar dilution method; settings: Haemophilus influenzae, 20 h; read-out: MIC; procedure, shortened: as §1
[5] = test system: Streptococcus pneumoniae; assay: Antimicrobial activity against Streptococcus pneumoniae 5 constitutively expressing ermB/mefA after 20 hrs by agar dilution method; settings: Streptococcus pneumoniae, 20 h; read-out: MIC; procedure, shortened: as §1
[6] = test system: Staphylococcus aureus; assay: Antimicrobial activity against Staphylococcus aureus 4 constitutively expressing ermA after 20 hrs by agar dilution method
Procedure, shortened: (§2)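 Agar dilution MIC. S. aureus seed culture was grown in sensitivity test broth. Cell suspension (about 10⁶ CFU/ml) was inoculated onto sensitivity disk agar with 5% horse blood and incubated at 37 °C for 20 h. MIC was the lowest drug concentration that prevented visible growth.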

[7] = test system: Streptococcus pneumoniae; assay: Antimicrobial activity against Streptococcus pneumoniae 8 expressing inducible ermB after 20 hrs by agar dilution method; settings: Streptococcus pneumoniae, 20 h; read-out: MIC; procedure, shortened: as §1
[8] = test system: Staphylococcus aureus; assay: Antimicrobial activity against drug-susceptible Staphylococcus aureus 209P JC-1 after 20 hrs by agar dilution method; settings: Staphylococcus aureus, 209P, 20 h; read-out: MIC; procedure, shortened: as §2
[9] = test system: Streptococcus pneumoniae; assay: Antimicrobial activity against Streptococcus pneumoniae 4 constitutively expressing ermB after 20 hrs by agar dilution method; settings: Streptococcus pneumoniae, 20 h; read-out: MIC; procedure, shortened: as §1
[10] = test system: Streptococcus pneumoniae; assay: Antimicrobial activity against Streptococcus pneumoniae 10 expressing mefA after 20 hrs by agar dilution method; settings: Streptococcus pneumoniae, 20 h; read-out: MIC; procedure, shortened: as §1
[11] = test system: Streptococcus pneumoniae; assay: Antimicrobial activity against Streptococcus pneumoniae 7 expressing inducible ermB after 20 hrs by agar dilution method; settings: Streptococcus pneumoniae, 20 h; read-out: MIC; procedure, shortened: as §1
[12] = test system: Staphylococcus aureus; assay: Antimicrobial activity against drug-susceptible Staphylococcus aureus 2 after 20 hrs by agar dilution method; settings: Staphylococcus aureus, 20 h; read-out: MIC; procedure, shortened: as §2
[13] = test system: Streptococcus pneumoniae; assay: Antimicrobial activity against drug-susceptible Streptococcus pneumoniae 2 after 20 hrs by agar dilution method; settings: Streptococcus pneumoniae, 20 h; read-out: MIC; procedure, shortened: as §1
[14] = test system: Moraxella catarrhalis; assay: Antimicrobial activity against drug-susceptible Moraxella catarrhalis 1 after 20 hrs by agar dilution method; settings: Moraxella catarrhalis, 20 h; read-out: MIC; procedure, shortened: as §1
[15] = test system: Streptococcus pyogenes; assay: Antimicrobial activity against Streptococcus pyogenes 2 constitutively expressing ermB after 20 hrs by agar dilution method; procedure, shortened: as §1
[16] = test system: Streptococcus pneumoniae; assay: Antimicrobial activity against drug-susceptible Streptococcus pneumoniae DP1 Type1 after 20 hrs by agar dilution method; settings: Streptococcus pneumoniae, 20 h; read-out: MIC; procedure, shortened: as §1
[17] = test system: Staphylococcus aureus; assay: Antimicrobial activity against Staphylococcus aureus 5 expressing inducible ermB after 20 hrs by agar dilution method; settings: Staphylococcus aureus, 20 h; read-out: MIC; procedure, shortened: as §2
[18] = test system: Staphylococcus aureus; assay: Antimicrobial activity against Staphylococcus aureus 6 expressing inducible ermB after 20 hrs by agar dilution method; procedure, shortened: as §2
[19] = test system: Haemophilus influenzae; assay: Antimicrobial activity against drug-susceptible Haemophilus influenzae 4 after 20 hrs by agar dilution method; settings: Haemophilus influenzae, 20 h; read-out: MIC; procedure, shortened: as §1
[20] = test system: Streptococcus pneumoniae; assay: Antimicrobial activity against Streptococcus pneumoniae 9 expressing mefA after 20 hrs by agar dilution method; settings: Streptococcus pneumoniae, 20 h; read-out: MIC; procedure, shortened: as §1
[21] = test system: Haemophilus influenzae; assay: Antimicrobial activity against drug-susceptible Haemophilus influenzae 3 after 20 hrs by agar dilution method; settings: Haemophilus influenzae, 20 h; read-out: MIC; procedure, shortened: as §1
[22] = test system: Streptococcus pneumoniae; assay: Antimicrobial activity against drug-susceptible Streptococcus pneumoniae 3 after 20 hrs by agar dilution method; settings: Streptococcus pneumoniae, 20 h; read-out: MIC; procedure, shortened: as §1
[23] = test system: Haemophilus influenzae; assay: Antimicrobial activity against drug-susceptible Haemophilus influenzae 2 after 20 hrs by agar dilution method; settings: Haemophilus influenzae, 20 h; read-out: MIC; procedure, shortened: as §1
[24] = test system: Staphylococcus aureus; assay: Antimicrobial activity against drug-susceptible Staphylococcus aureus 3 after 20 hrs by agar dilution method; settings: Staphylococcus aureus, 20 h; read-out: MIC; procedure, shortened: as §2
[25] = test system: Streptococcus pyogenes; assay: Antimicrobial activity against Streptococcus pyogenes 3 expressing mefA after 20 hrs by agar dilution method; settings: Streptococcus pyogenes, 20 h; read-out: MIC; procedure, shortened: as §1

Structure (SMILES) | MIC [1] | MIC [2] | MIC [3] | MIC [4] | MIC [5] | MIC [6] | MIC [7] | MIC [8] | MIC [9] | MIC [10] | MIC [11] | MIC [12] | MIC [13] | MIC [14] | MIC [15] | MIC [16] | MIC [17] | MIC [18] | MIC [19] | MIC [20] | also measured
CCOC(=O)[C@H]1[C@H](C)O[C@@H](O[C@H]2[C@H](N(C)C)[C@@H](O)[C@H](O[C@H]3[C@@H](CC=O)C[C@@H](C)[C@@H](O)CN(C)CCC[C@H](C/C=C/c4ccnc5ccccc45)OC(=O)C[C@@H](OC(=O)CC)[C@@H]3OC)O[C@@H]2C)C[C@@]1(C)O | 0.13 µg/mL (≈ 0.132 µM) | 1 µg/mL (≈ 1.01 µM) | > 128 µg/mL | 32 µg/mL (≈ 32.4 µM) | > 128 µg/mL | > 128 µg/mL | 4 µg/mL (≈ 4.06 µM) | 0.25 µg/mL (≈ 0.253 µM) | > 128 µg/mL | 0.06 µg/mL (≈ 0.0608 µM) | 8 µg/mL (≈ 8.11 µM) | 1 µg/mL (≈ 1.01 µM) | 0.06 µg/mL (≈ 0.0608 µM) | 1 µg/mL (≈ 1.01 µM) | > 128 µg/mL | 0.03 µg/mL (≈ 0.0304 µM) | 0.25 µg/mL (≈ 0.253 µM) | 0.5 µg/mL (≈ 0.507 µM) | 8 µg/mL (≈ 8.11 µM) | 0.06 µg/mL (≈ 0.0608 µM) | MIC [21]: 8 µg/mL (≈ 8.11 µM); MIC [22]: 0.015 µg/mL (≈ 0.0152 µM); MIC [23]: 2 µg/mL (≈ 2.03 µM); MIC [24]: 0.25 µg/mL (≈ 0.253 µM); MIC [25]: 0.5 µg/mL (≈ 0.507 µM)
CCOC(=O)[C@H]1[C@H](C)O[C@@H](O[C@H]2[C@H](N(C)C)[C@@H](O)[C@H](O[C@H]3[C@@H](CC=O)C[C@@H](C)[C@@H](O)CN(C)CCC[C@@H](CCCc4ccnc5ccccc45)OC(=O)C[C@@H](OC(=O)CC)[C@@H]3OC)O[C@@H]2C)C[C@@]1(C)O | 0.13 µg/mL (≈ 0.132 µM) | 2 µg/mL (≈ 2.02 µM) | > 128 µg/mL | 64 µg/mL (≈ 64.8 µM) | > 128 µg/mL | > 128 µg/mL | 32 µg/mL (≈ 32.4 µM) | 0.25 µg/mL (≈ 0.253 µM) | > 128 µg/mL | 0.06 µg/mL (≈ 0.0607 µM) | 32 µg/mL (≈ 32.4 µM) | 0.5 µg/mL (≈ 0.506 µM) | 0.06 µg/mL (≈ 0.0607 µM) | 2 µg/mL (≈ 2.02 µM) | > 128 µg/mL | 0.03 µg/mL (≈ 0.0304 µM) | 0.25 µg/mL (≈ 0.253 µM) | 0.5 µg/mL (≈ 0.506 µM) | 8 µg/mL (≈ 8.1 µM) | 0.06 µg/mL (≈ 0.0607 µM) | MIC [21]: 8 µg/mL (≈ 8.1 µM); MIC [22]: 0.06 µg/mL (≈ 0.0607 µM); MIC [23]: 4 µg/mL (≈ 4.05 µM); MIC [24]: 0.25 µg/mL (≈ 0.253 µM); MIC [25]: 0.5 µg/mL (≈ 0.506 µM)
CCOC(=O)[C@H]1[C@H](C)O[C@@H](O[C@H]2[C@H](N(C)C)[C@@H](O)[C@H](O[C@H]3[C@@H](CC=O)C[C@@H](C)[C@@H](O)CN(C)CCC[C@H](C/C=C/c4ccc5ccccc5c4)OC(=O)C[C@@H](OC(=O)CC)[C@@H]3OC)O[C@@H]2C)C[C@@]1(C)O | 0.25 µg/mL (≈ 0.254 µM) | 2 µg/mL (≈ 2.03 µM) | 32 µg/mL (≈ 32.5 µM) | 32 µg/mL (≈ 32.5 µM) | 32 µg/mL (≈ 32.5 µM) | 64 µg/mL (≈ 65 µM) | 8 µg/mL (≈ 8.12 µM) | 0.5 µg/mL (≈ 0.507 µM) | 32 µg/mL (≈ 32.5 µM) | 0.13 µg/mL (≈ 0.132 µM) | 8 µg/mL (≈ 8.12 µM) | 2 µg/mL (≈ 2.03 µM) | 0.06 µg/mL (≈ 0.0609 µM) | 2 µg/mL (≈ 2.03 µM) | 32 µg/mL (≈ 32.5 µM) | 0.06 µg/mL (≈ 0.0609 µM) | 0.5 µg/mL (≈ 0.507 µM) | 1 µg/mL (≈ 1.01 µM) | 16 µg/mL (≈ 16.2 µM) | 0.13 µg/mL (≈ 0.132 µM) | MIC [21]: 16 µg/mL (≈ 16.2 µM); MIC [22]: 0.13 µg/mL (≈ 0.132 µM); MIC [23]: 8 µg/mL (≈ 8.12 µM); MIC [24]: 0.5 µg/mL (≈ 0.507 µM); MIC [25]: 1 µg/mL (≈ 1.01 µM)
CCOC(=O)[C@H]1[C@H](C)O[C@@H](O[C@H]2[C@H](N(C)C)[C@@H](O)[C@H](O[C@H]3[C@@H](CC=O)C[C@@H](C)[C@@H](O)CN(C)CCC[C@H](C/C=C/c4cccnc4)OC(=O)C[C@@H](OC(=O)CC)[C@@H]3OC)O[C@@H]2C)C[C@@]1(C)O | 0.06 µg/mL (≈ 0.0641 µM) | 1 µg/mL (≈ 1.07 µM) | > 128 µg/mL | 32 µg/mL (≈ 34.2 µM) | > 128 µg/mL | > 128 µg/mL | 32 µg/mL (≈ 34.2 µM) | 0.5 µg/mL (≈ 0.534 µM) | > 128 µg/mL | 0.03 µg/mL (≈ 0.032 µM) | 32 µg/mL (≈ 34.2 µM) | 1 µg/mL (≈ 1.07 µM) | 0.03 µg/mL (≈ 0.032 µM) | 1 µg/mL (≈ 1.07 µM) | > 128 µg/mL | 0.015 µg/mL (≈ 0.016 µM) | 0.25 µg/mL (≈ 0.267 µM) | 0.5 µg/mL (≈ 0.534 µM) | 16 µg/mL (≈ 17.1 µM) | 0.03 µg/mL (≈ 0.032 µM) | MIC [21]: 8 µg/mL (≈ 8.55 µM); MIC [22]: 0.03 µg/mL (≈ 0.032 µM); MIC [23]: 2 µg/mL (≈ 2.14 µM); MIC [24]: 0.25 µg/mL (≈ 0.267 µM); MIC [25]: 0.5 µg/mL (≈ 0.534 µM)
